Measured values: ChEMBL document CHEMBL3853330, “Exploring the N-Terminal Region of C-X-C Motif Chemokine 12 (CXCL12): Identification of Plasma-Stable Cyclic Peptides As Novel, Potent C-X-C Chemokine Receptor Type 4 (CXCR4) Antagonists” (J Med Chem, 2016)
Active and inactive are the calls of the source. The calls are words filed in the database; no cut-off is given here. Positions of bridges follow the written chain, without caps; N, C: chain ends. Residues, ends and D or L forms follow the SMILES beside them.

Tests used:
[1] = target: T1, C-X-C chemokine receptor type 4 (Homo sapiens, UniProt P61073); test: Inhibition of PE-conjugated-12G5 anti-CXCR4 antibody binding to CXCR4 in human CEM-CCRF cells preincubated for 30 mins followed by antibody addition by FACS Canto II cytofluorometric analysis; assay type: cell-based
T1 sequence (P61073 whole entry): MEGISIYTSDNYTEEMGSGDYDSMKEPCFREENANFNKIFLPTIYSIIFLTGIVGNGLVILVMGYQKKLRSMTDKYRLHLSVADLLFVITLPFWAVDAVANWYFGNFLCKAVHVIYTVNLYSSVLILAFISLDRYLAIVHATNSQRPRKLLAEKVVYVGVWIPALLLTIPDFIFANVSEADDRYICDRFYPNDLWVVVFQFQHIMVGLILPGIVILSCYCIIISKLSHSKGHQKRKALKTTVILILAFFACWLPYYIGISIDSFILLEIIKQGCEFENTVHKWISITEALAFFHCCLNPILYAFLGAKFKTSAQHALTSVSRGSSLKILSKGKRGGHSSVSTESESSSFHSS

[2] = Metabolic stability in human plasma after 180 mins by ESI-RP-HPLC analysis; assay type: ADME, cell-free; conditions: 3 h
Summary of the method: (§1)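 Peptide (1 mg/mL in water) was mixed 1:1 with prewarmed (37 °C) human plasma diluted to 50% in water. Aliquots were taken at 0, 30, 60, 120 and 180 min and quenched with 1% TFA in acetonitrile. After centrifugation, supernatants were run on C18 HPLC-ESI-MS with a 10–90% ACN gradient (0.1% TFA) over 20 min. Relative levels came from A230 peak integration.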

[3] = target: T1, C-X-C chemokine receptor type 4; test: Inhibition of 12G5 anti-CXCR4 antibody binding to CXCR4 in human HT29 cells preincubated for 30 mins followed by antibody addition by FACS Canto II cytofluorometric analysis; assay type: cell-based, HT-29
[4] = Drug metabolism in human plasma assessed as cyclic pentapeptide cyclo[Cys-Arg-Phe-Phe-Cys] metabolite formation after 120 mins by ESI-RP-HPLC analysis; assay type: ADME, cell-free; conditions: 2 h; summary of the method: as §1
[5] = target: T1, C-X-C chemokine receptor type 4; test: Inhibition of GFP-tagged CXCR4 (unknown origin) internalization expressed in human HCT116 cells assessed as reduction in vesicle size at 0.1 uM pre-incubated for 45 mins followed by CXCL12 addition measured after 45 mins by alpha-tubulin/alexa fluor594/DAPI staining based confocal microscopic analysis; assay type: cell-based; conditions: HCT-116
Summary of the method: (§2)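 HCT116 cells were stably transfected with GFP-CXCR4, grown 1 day on coverslips in DMEM/10% FBS, then equilibrated in DMEM with 0.5% BSA. Cells got peptide (0.1 μM) for 45 min at 37 °C, then CXCL12 for 45 min at 37 °C. They were fixed in 4% formaldehyde, permeabilized with 0.1% Triton, and stained for α-tubulin (Alexa Fluor 594) and DAPI. Confocal microscopy assessed membrane fluorescence and intracellular vesicles.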

[6] = target: T1, C-X-C chemokine receptor type 4; test: Inhibition of CXCR4 in human serum starved CEM cells assessed as suppression of CXCL12-dependent ERK phosphorylation at 0.001 to 0.1 uM after 2 to 20 mins in presence of CXCL12 by H/E staining based microscopic analysis; assay type: cell-based; conditions: CCRF-CEM, in the assay text read “immunoblotting” for “H/E staining based microscopic analysis”
Summary of the method: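 Serum-starved CEM cells were stimulated with CXCL12 (100 ng/mL) in the presence of peptide. Lysates were made in Hepes pH 7.5/Triton X-100 buffer with protease and phosphatase inhibitors and immunoblotted for p-ERK and ERK2. Induction is the ratio of p-ERK with CXCL12 to p-ERK under serum-free conditions.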

[7] = target: T1, C-X-C chemokine receptor type 4; test: Inhibition of GFP-tagged CXCR4 (unknown origin) internalization expressed in human HCT116 cells at 0.1 uM pre-incubated for 45 mins followed by CXCL12 addition measured after 45 mins by alpha-tubulin/alexa fluor594/DAPI staining based confocal microscopic analysis; assay type: cell-based; conditions: HCT-116; summary of the method: as §2
[8] = target: T1, C-X-C chemokine receptor type 4; test: Inhibition of CXCR4 in human CEM cells assessed as suppression of CXCL12-dependent cell migration after 18 hrs in presence of CXCL12 by H/E staining based microscopic analysis; conditions: CCRF-CEM
Summary of the method: (§3)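 Transwell migration assay: inserts with 5 μm pores for CEM cells and 8 μm pores for HT29 cells, membranes precoated with human collagen type I/III and fibronectin (20 μg/mL each). 2 × 10^5 cells went in the upper chamber in medium with 1% BSA plus peptide, and 100 ng/mL CXCL12 in the lower chamber, for 18 h. Migrated cells were H&E-stained and counted in 10 fields. Migration index was taken against BSA-only medium.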

[9] = target: T1, C-X-C chemokine receptor type 4; test: Antagonist activity at CXCR4 in human HT29 cells assessed as suppression of CXCL12 dependent cell migration at 0.0001 to 10 uM in presence of CXCL12 by H/E staining based microscopic analysis; conditions: HT-29; summary of the method: as §3
[10] = Metabolic stability in human plasma assessed as compound degradation after 60 mins by ESI-RP-HPLC analysis; assay type: ADME, cell-free; conditions: read-out: Drug degradation; summary of the method: as §1
[11] = Drug metabolism in human plasma after 30 mins by ESI-RP-HPLC analysis; assay type: ADME, cell-free; conditions: read-out: Drug metabolism
[12] = Drug level in human plasma treated with (4R,7S,10S,13S,16R)-16-amino-7,10-dibenzyl-13-(3-guanidinopropyl)-6,9,12,15-tetraoxo-1,2-dithia-5,8,11,14-tetraazacycloheptadecane-4-carboxylic acid after 2 hrs by ESI-RP-HPLC analysis; assay type: ADME; summary of the method: as §1

## C[C@H](NC(=O)[C@@H](N)CCCNC(=N)N)C(=O)N[C@H]1CSSC[C@@H](C(N)=O)NC(=O)[C@H](Cc2ccccc2)NC(=O)[C@H](Cc2ccccc2)NC(=O)[C@H](CCCNC(=N)N)NC1=O (H-RACRFFC-NH2; disulfide 3-7)
[1]
  IC50: 5.9 µM

## CC(=O)N[C@@H](CCCNC(=N)N)C(=O)N[C@@H](C)C(=O)N[C@@H]1CSSC[C@@H](C(=O)O)NC(=O)[C@H](Cc2ccccc2)NC(=O)[C@H](C)NC(=O)[C@H](CCCNC(=N)N)NC1=O
[1]
  IC50: > 10 µM

## CC(=O)N[C@@H](CCCNC(=N)N)C(=O)N[C@@H](C)C(=O)N[C@@H]1CSSC[C@@H](C(=O)O)NC(=O)[C@H](Cc2ccccc2)NC(=O)[C@H](Cc2ccccc2)NC(=O)[C@H](C)NC1=O
[1]
  IC50: > 10 µM

## CC(=O)N[C@@H](CCCNC(=N)N)C(=O)N[C@H](C)C(=O)N[C@H]1CSSC[C@@H](C(=O)O)NC(=O)[C@H](Cc2ccccc2)NC(=O)[C@H](Cc2ccccc2)NC(=O)[C@H](CCCNC(=N)N)NC1=O
[1]
  IC50: > 10 µM

## CC(=O)N[C@@H](CCCNC(=N)N)C(=O)N[C@@H](C)C(=O)N[C@H]1CSSC[C@@H](C(=O)O)NC(=O)[C@H](Cc2ccccc2)NC(=O)[C@H](Cc2ccccc2)NC(=O)[C@H](CCCNC(=N)N)NC1=O
[2]
  Stability: Stable
[1]
  IC50: 0.131 µM

## CC(=O)N[C@H](CCCNC(=N)N)C(=O)N[C@@H](C)C(=O)N[C@H]1CSSC[C@@H](C(=O)O)NC(=O)[C@H](Cc2ccccc2)NC(=O)[C@H](Cc2ccccc2)NC(=O)[C@H](CCCNC(=N)N)NC1=O
[1]
  IC50: > 10 µM

## C[C@H](NC(=O)[C@@H](N)CCCNC(=N)N)C(=O)N[C@H]1CSSC[C@@H](C(=O)O)NC(=O)[C@H](Cc2ccccc2)NC(=O)[C@H](Cc2ccccc2)NC(=O)[C@H](CCCNC(=N)N)NC1=O (H-RACRFFC-OH; disulfide 3-7)
[1]
  IC50: 6.2 µM
[3]
  IC50: 5.2 µM
[4]
  Drug metabolism: Metabolite_Detected
[5]
  inhibition: Active
[6]
  inhibition: Active
[7]
  inhibition: Active
[8]
  inhibition: Active
[9]
  inhibition: Active
[10]
  metabolised at 1 h: 50%
[11]
  metabolised at 0.5 h: 30%

## CC(=O)N[C@@H](CCCNC(=N)N)C(=O)N[C@@H](C)C(=O)N[C@H]1CSSC[C@@H](C(=O)O)NC(=O)[C@H](Cc2ccccc2)NC(=O)[C@@H](Cc2ccccc2)NC(=O)[C@H](CCCNC(=N)N)NC1=O
[1]
  IC50: > 10 µM

## N=C(N)NCCC[C@@H]1NC(=O)[C@@H](N)CSSC[C@@H](C(=O)O)NC(=O)[C@H](Cc2ccccc2)NC(=O)[C@H](Cc2ccccc2)NC1=O (H-CRFFC-OH; disulfide 1-5)
[12]
  Drug uptake: Active

## CC(=O)N[C@@H](CCCNC(=N)N)C(=O)N[C@@H](C)C(=O)N[C@H]1CSSC[C@H](C(=O)O)NC(=O)[C@H](Cc2ccccc2)NC(=O)[C@H](Cc2ccccc2)NC(=O)[C@H](CCCNC(=N)N)NC1=O
[1]
  IC50: 5.9 µM

## CC(=O)N[C@@H](CCCNC(=N)N)C(=O)N[C@@H](C)C(=O)N[C@H]1CSSC[C@@H](C(=O)O)NC(=O)[C@@H](Cc2ccccc2)NC(=O)[C@H](Cc2ccccc2)NC(=O)[C@H](CCCNC(=N)N)NC1=O
[1]
  IC50: > 10 µM

## CC(=O)N[C@@H](CCCNC(=N)N)C(=O)N[C@@H](C)C(=O)N[C@@H]1CSSC[C@@H](C(=O)O)NC(=O)[C@H](Cc2ccccc2)NC(=O)[C@H](Cc2ccccc2)NC(=O)[C@H](CCCNC(=N)N)NC1=O
[2]
  Stability: Stable
[1]
  IC50: 0.053 µM
[3]
  IC50: 0.064 µM
[5]
  inhibition: Active
[6]
  inhibition: Active
[7]
  inhibition: Active
[8]
  inhibition: Active
[9]
  inhibition: Active

## CC(=O)N[C@@H](CCCNC(=N)N)C(=O)N[C@@H](C)C(=O)N[C@H]1CSSC[C@@H](C(N)=O)NC(=O)[C@H](Cc2ccccc2)NC(=O)[C@H](Cc2ccccc2)NC(=O)[C@H](CCCNC(=N)N)NC1=O (Ac-RACRFFC-NH2; disulfide 3-7)
[1]
  IC50: 1.23 µM

## CC(=O)N[C@@H](C)C(=O)N[C@@H](C)C(=O)N[C@@H]1CSSC[C@@H](C(=O)O)NC(=O)[C@H](Cc2ccccc2)NC(=O)[C@H](Cc2ccccc2)NC(=O)[C@H](CCCNC(=N)N)NC1=O
[1]
  IC50: > 10 µM

## CC(=O)N[C@@H](CCCNC(=N)N)C(=O)N[C@@H](C)C(=O)N[C@H]1CSSC[C@@H](C(=O)O)NC(=O)[C@H](Cc2ccccc2)NC(=O)[C@H](Cc2ccccc2)NC(=O)[C@@H](CCCNC(=N)N)NC1=O
[1]
  IC50: > 10 µM

## CC(=O)N[C@@H](CCCNC(=N)N)C(=O)N[C@@H](C)C(=O)N[C@@H]1CSSC[C@@H](C(=O)O)NC(=O)[C@H](C)NC(=O)[C@H](Cc2ccccc2)NC(=O)[C@H](CCCNC(=N)N)NC1=O
[1]
  IC50: > 10 µM
